Data from ChEMBL document CHEMBL1811795, “Photolabile ubiquinone analogues for identification and characterization of quinone binding sites in proteins” (Bioorg Med Chem, 2010).
Active and inactive are the calls of the source. No cut-off for these calls is given here.

Legend:
Escherichia coli [1] = experiment: Inhibition of photo labeled Escherichia coli WrbA activity at 50 uM; details: TDE = time-dependent effect
Method in brief: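 WrbA (10 µM) with 50 µM azidoquinone in 20 mM potassium phosphate pH 7.2, on ice, under mid-wavelength UV light at 7 cm; aliquots taken over time and kept dark on ice. Activity then read within 1 h as NADH oxidation at 340 nm with 100 µM FMN, 200 µM NADH and 200 µM quinone.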

Bacillus subtilis [2] = experiment: Inhibition of Bacillus subtilis Succinate-ubiquinone oxidoreductase using AzQ0 as substrate
Method in brief: (§1)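 Succinate:quinone reductase of purified B. subtilis Complex II, read as DCPIP reduction at 600 nm. Conditions: 20 mM succinate, 50 mM potassium phosphate pH 7.4, 1 mM KCN, 0.1 mM EDTA, room temperature, quinone starting the reaction. HQNO added at 10 µM final; percent inhibition recorded.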

Escherichia coli [3] = experiment: Activity of Escherichia coli WrbA
Method in brief: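 Purified E. coli WrbA in 20 mM potassium phosphate pH 7.2, room temperature, with 100 µM FMN, 200 µM NADH and 200 µM quinone; NADH oxidation followed at 340 nm; Vmax reported.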

[4] = Photo stability of the compound assessed as decomposition at 500 uM after 10 mins of UV-illumination; type: physicochemical
Rhodobacter capsulatus [5] = experiment: Activity of Rhodobacter capsulatus NADH-ubiquinone oxidoreductase
Method in brief: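 R. capsulatus membranes (aerobic, dark, 32 °C growth) assayed for NADH:quinone reductase at 25 °C: 50 mM Tris–Cl pH 8, 10 mM KCl, 5 mM MgCl2, 0.2 µg/mL gramicidin A, 150 µM NADH. Quinone varied 0.2–3 Km; Michaelis–Menten fit of initial rates gives apparent Km and Vmax. NADH oxidation read at 340 nm.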

Bacillus subtilis [6] = experiment: Inhibition of photo labeled detergent solubilized succinate:ubiquinone oxidoreductase activity of respiratory chain in Bacillus subtilis after 5 mins of UV-illumination
Method in brief: (§2)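 Purified Complex II (5 µM, detergent) with 10–75 µM azidoquinone in 50 mM potassium phosphate, 1 mM EDTA, pH 7.4, illuminated on ice with mid-wavelength UV at 7 cm; timed aliquots held dark on ice. SQR activity then measured within 1 h by DCPIP reduction with Q1 as acceptor.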

Bacillus subtilis [7] = experiment: Activity of Bacillus subtilis Succinate-ubiquinone oxidoreductase
Method in brief: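 Purified detergent-solubilized B. subtilis Complex II ([…]): succinate-driven DCPIP reduction followed at 600 nm, 20 mM succinate, quinone (50 mM as printed) as primary acceptor, 50 mM potassium phosphate pH 7.4 with 1 mM KCN and 0.1 mM EDTA, room temperature, started by quinone; Vmax reported.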

Bacillus subtilis [8] = experiment: Inhibition of photo labeled detergent solubilized succinate:ubiquinone oxidoreductase activity in Bacillus subtilis measured in dark; method in brief: as §2
Rhodobacter capsulatus [9] = experiment: Activity of Rhodobacter capsulatus NADH-ubiquinone oxidoreductase at 50 uM UV-illuminated compound
Method in brief: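 R. capsulatus membranes incubated with 50 µM previously UV-illuminated azidoquinone, then NADH:O2 reductase (NADH oxidase) activity measured. Runs without additions and with the unmodified quinone were done in parallel.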

Rhodobacter capsulatus [10] = experiment: Inhibition of NADH:Q1 reductase activity of Rhodobacter capsulatus NADH-ubiquinone oxidoreductase at 20 uM; details: TDE = time-dependent effect
Method in brief: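 Membranes in Buffer A (50 mM Bis–Tris propane pH 6.8, 20 mM KCl, 10 mM MgCl2) at 1 mg/mL protein, preincubated 5 min dark with ~20 µM azidoquinone, UV-illuminated up to 10 min at 7 cm, 4 °C. NADH:Q1 reductase then read at 340 nm, 25 °C, pH 8.0 Tris–Cl with 5 mM KCN, 100 µM Q1, 150 µM NADH.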

Rhodobacter capsulatus [11] = experiment: Inhibition of NADH:ferricyanide reductase activity of Rhodobacter capsulatus NADH-ubiquinone oxidoreductase at 20 uM after 20 mins of UV-illumination
Rhodobacter capsulatus [12] = experiment: Inhibition of NADH:Q1 reductase activity of Rhodobacter capsulatus NADH-ubiquinone oxidoreductase at 20 uM after 5 mins of UV-illumination
Method in brief: (§3)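 R. capsulatus membranes, 1 mg/mL protein in Bis–Tris propane buffer pH 6.8, preincubated 5 min in the dark with about 20 µM azidoquinone. Then illuminated with mid-wavelength UV at 7 cm, 4 °C, in a quartz cuvette. Where stated, 5 µM NADH was added (with KCN) before illumination. NADH:Q1 reductase assayed straight after: 340 nm, 25 °C, Tris–Cl pH 8.0, 5 mM KCN, 100 µM Q1, 150 µM NADH, gramicidin.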

Rhodobacter capsulatus [13] = experiment: Inhibition of NADH:Q1 reductase activity of Rhodobacter capsulatus NADH-ubiquinone oxidoreductase at 20 uM after 5 mins of UV-illumination in presence of 5 uM NADH; method in brief: as §3
Rhodobacter capsulatus [14] = experiment: Activity of Rhodobacter capsulatus NADH-ubiquinone oxidoreductase at 50 uM post UV-illuminated compound
Rhodobacter capsulatus [15] = experiment: Inhibition of Rhodobacter capsulatus NADH-ubiquinone oxidoreductase using Q1 as substrate
Rhodobacter capsulatus [16] = experiment: Inhibition of Rhodobacter capsulatus NADH-ubiquinone oxidoreductase using AzQ0 as substrate
Rhodobacter capsulatus [17] = experiment: Inhibition of Rhodobacter capsulatus NADH-ubiquinone oxidoreductase using DMB as substrate
Rhodobacter capsulatus [18] = experiment: Inhibition of Rhodobacter capsulatus NADH-ubiquinone oxidoreductase using AzQ1 as substrate
Rhodobacter capsulatus [19] = experiment: Inhibition of Rhodobacter capsulatus NADH-ubiquinone oxidoreductase using Q0 as substrate
Rhodobacter capsulatus [20] = experiment: Inhibition of Rhodobacter capsulatus NADH-ubiquinone oxidoreductase using DAzB as substrate
Bacillus subtilis [21] = experiment: Inhibition of Bacillus subtilis Succinate-ubiquinone oxidoreductase using Q1 as substrate
Method in brief: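 Purified B. subtilis Complex II (from a strain overproducing it, solubilised in dodecylmaltoside), 5 µM, in 50 mM potassium phosphate, 1 mM EDTA, pH 7.4. Illuminated on ice with mid-wavelength UV at 7 cm, with 10–75 µM azidoquinone. Samples held dark on ice, then assayed within 1 h: succinate:Q1 reductase, read as DCPIP reduction at 600 nm, room temperature.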

Bacillus subtilis [22] = experiment: Inhibition of Bacillus subtilis Succinate-ubiquinone oxidoreductase using Q0 as substrate; method in brief: as §1

COC1=C(OC)C(=O)C(N=[N+]=[N-])=C(C)C1=O
inhibition (Escherichia coli [1]): tde | Imax (Bacillus subtilis [2]): 89% | Vmax (microM/min/mg) (Escherichia coli [3]): 724 | Stability [4]: Stable | Km (Rhodobacter capsulatus [5]): 52 µM | Vmax (Rhodobacter capsulatus [5]): 0.58 µmol/min/mg | inhibition (Bacillus subtilis [6]): Active | Vmax (microM/min/mg) (Bacillus subtilis [7]): 3.72 | inhibition (Bacillus subtilis [8]): inactive | inhibition (Rhodobacter capsulatus [9]): 20%

COC1=C(OC)C(=O)C(CCCCCN=[N+]=[N-])=C(C)C1=O
inhibition (Rhodobacter capsulatus [10]): tde | Km (Rhodobacter capsulatus [5]): 21 µM | Vmax (Rhodobacter capsulatus [5]): 0.35 µmol/min/mg | Vmax (microM/min/mg) (Bacillus subtilis [7]): 2.57 | inhibition (Bacillus subtilis [8]): inactive | inhibition (Rhodobacter capsulatus [9]): 20% | inhibition (Rhodobacter capsulatus [11]): inactive

[N-]=[N+]=NC1=CC(=O)C=CC1=O
inhibition (Rhodobacter capsulatus [12]): Active | inhibition (Rhodobacter capsulatus [13]): Active

CC1=CC(=O)C(N=[N+]=[N-])=C(C)C1=O
Vmax (microM/min/mg) (Escherichia coli [3]): 464 | Stability [4]: Unstable | Km (Rhodobacter capsulatus [5]): 86 µM | Vmax (Rhodobacter capsulatus [5]): 0.59 µmol/min/mg | inhibition (Rhodobacter capsulatus [14]): inactive | Vmax (microM/min/mg) (Bacillus subtilis [7]): 4.72 | inhibition (Bacillus subtilis [8]): inactive

C/C=C(\C)[C@H](O)[C@H](C)/C=C(C)/C=C/C/C(C)=C/Cc1nc(OC)c(OC)c(O)c1C
Imax (Rhodobacter capsulatus [15]): 73% | Imax (Rhodobacter capsulatus [16]): 68% | Imax (Rhodobacter capsulatus [17]): 75% | Imax (Rhodobacter capsulatus [18]): 79% | Imax (Rhodobacter capsulatus [19]): 68% | Imax (Rhodobacter capsulatus [20]): 71%

CC1=CC(=O)C=C(C)C1=O
Vmax (microM/min/mg) (Escherichia coli [3]): 546 | Km (Rhodobacter capsulatus [5]): 100 µM | Vmax (Rhodobacter capsulatus [5]): 0.35 µmol/min/mg | Vmax (microM/min/mg) (Bacillus subtilis [7]): 3.99 | inhibition (Bacillus subtilis [8]): inactive

C=C(C)[C@H]1Cc2c(ccc3c2O[C@@H]2COc4cc(OC)c(OC)cc4[C@@H]2C3=O)O1
Imax (Rhodobacter capsulatus [15]): 68% | Imax (Rhodobacter capsulatus [16]): 53% | Imax (Rhodobacter capsulatus [17]): 63% | Imax (Rhodobacter capsulatus [18]): 79% | Imax (Rhodobacter capsulatus [19]): 48% | Imax (Rhodobacter capsulatus [20]): 53%

COC1=C(OC)C(=O)C(CC=C(C)C)=C(C)C1=O
Imax (Bacillus subtilis [21]): 90% | Vmax (microM/min/mg) (Escherichia coli [3]): < 10 | Km (Rhodobacter capsulatus [5]): 23 µM | Vmax (Rhodobacter capsulatus [5]): 0.67 µmol/min/mg | Vmax (microM/min/mg) (Bacillus subtilis [7]): 2.52 | inhibition (Bacillus subtilis [8]): inactive

COC1=C(OC)C(=O)C(C)=CC1=O
Vmax (microM/min/mg) (Escherichia coli [3]): 684 | Km (Rhodobacter capsulatus [5]): 75 µM | Vmax (Rhodobacter capsulatus [5]): 0.37 µmol/min/mg | Imax (Bacillus subtilis [22]): 88% | Vmax (microM/min/mg) (Bacillus subtilis [7]): 2.19 | inhibition (Bacillus subtilis [8]): inactive
